Data on ten compounds can be found in ChEMBL document CHEMBL5154634, “A Modular Synthetic Route Involving N-Aryl-2-nitrosoaniline Intermediates Leads to a New Series of 3-Substituted Halogenated Phenazine Antibacterial Agents” (J Med Chem, 2021).

≈ marks a conversion by molar mass, not a printed value.

In data set [1] the test system is Enterococcus faecium. Kind of data set: Antibacterial activity against vancomycin-resistant Enterococcus faecium ATCC 700221 assessed as bacterial growth inhibition incubated for 16 hrs by broth microdilution susceptibility test. Format: functional. An outline of the steps:
(§1)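 CLSI broth microdilution with 11 twofold dilutions (0.05–50 μM). Medium was LB for the staphylococci and BHI for VRE 700221. About 10^5 cells per well from a log-phase culture. […] DMSO vehicle up to 0.5% v/v. At least three independent experiments.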
Background: Broth dilution looks for growth in wells or tubes with falling amounts of substance.

Data set [2] deals with Staphylococcus epidermidis. Kind of data set: Bactericidal activity against methicillin-resistant Staphylococcus epidermidis ATCC 35984 planktonic cells assessed as planktonic eradication incubated for 24 hrs followed by incubation for overnight in fresh medium by Calgary biofilm device assay. The format is functional. The method in brief: (§2)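 Calgary biofilm device. Biofilms grown 24 h at 37 °C in TSB with 0.5% glucose, then challenged 24 h with twofold compound dilutions. 20 μL of challenge medium transferred into fresh TSB with 0.5% glucose and incubated overnight at 37 °C. MBC is the concentration with no visible turbidity. At least three independent experiments.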

Data set [3] has as its system Mycobacterium tuberculosis. Kind of data set: Antibacterial activity against Mycobacterium tuberculosis CDC1551 assessed as bacterial growth inhibition incubated for 5 days by luminescence based analysis. The format is functional. To be noted: CDC1551, 120 h, time 5 day. The method in brief: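 Bioluminescent Mtb-lux CDC1551 reporter grown in Middlebrook 7H9 with 0.05% Tween 80, 10% OADC and kanamycin to OD600 0.4–0.8, then diluted to OD600 0.02. Added to twofold drug dilutions (0.003–200 μM). Incubated 5 days at 37 °C, 5% CO2. Luminescence read against 1% DMSO and 10 μM rifampicin controls to give % growth inhibition. MIC taken from a modified Gompertz fit.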

The test system of data set [4] is Erythrocyte. Kind of data set: Hemolytic activity against human RBC at 200 uM measured after 1 hr. The format is toxicity, cell-based. An outline of the steps:
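2% hRBCs exposed to compound at 200 μM final, added from DMSO stock, for 1 h at 37 °C. Supernatant OD read at 405 nm. Hemolysis normalized between DMSO (0%) and Triton X (100%); three independent experiments.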

The test system of data set [5] is HepG2. Kind of data set: Cytotoxicity against human HepG2 cells assessed as reduction in cell viability […] by Alamar blue assay. Format: toxicity, cell-based. Background: The colour change of resazurin is a common sign of viable cells or microbes.
The test system of data set [6] is Enterococcus faecium. Kind of data set: Bactericidal activity against methicillin-resistant vancomycin-resistant Enterococcus faecium ATCC 700221 planktonic cells assessed as planktonic eradication incubated for 24 hrs followed by incubation for overnight in fresh medium by Calgary biofilm device assay. Format: functional. An outline of the steps: as §2
In data set [7] the test system is Staphylococcus epidermidis. Kind of data set: Antibacterial activity against methicillin-resistant Staphylococcus epidermidis ATCC 35984 assessed as bacterial growth inhibition incubated for 16 hrs by broth microdilution susceptibility test. The format is functional. An outline of the steps: (§3)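 CLSI broth microdilution with 11 twofold dilutions (0.05–50 μM). About 10^5 cells per well from a log-phase culture. DMSO vehicle up to 0.5% v/v. At least three independent experiments.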

Data set [8] relates to Enterococcus faecalis. Kind of data set: Antibacterial activity against Enterococcus faecalis OG1RF ATCC 47077 assessed as bacterial growth inhibition incubated for 16 hrs by broth microdilution susceptibility test. The format is functional.
Data set [9] deals with Enterococcus faecium. Kind of data set: Antibiofilm activity against methicillin-resistant vancomycin-resistant Enterococcus faecium ATCC 700221 biofilms assessed as biofilm eradication incubated for 24 hrs followed by incubation for 24 hrs in fresh medium by Calgary biofilm device assay. Format: functional. The method in brief: (§4)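 Calgary biofilm device. Mid-log culture diluted 1000-fold in TSB with 0.5% glucose; biofilms grown on pegs 24 h at 37 °C. Pegs washed and challenged with twofold compound dilutions for 24 h at 37 °C, then moved to fresh medium for 24 h. MBEC is the lowest concentration leaving wells non-turbid. At least three independent experiments.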

In data set [10] the test system is J774. Kind of data set: Cytotoxicity against mouse J774 cells assessed as reduction in cell viability […] by Alamar blue assay. Format: toxicity, cell-based.
Data set [11] has as its system Staphylococcus aureus. Kind of data set: Antibacterial activity against methicillin-resistant Staphylococcus aureus BAA-1707 assessed as bacterial growth inhibition incubated for 16 hrs by broth microdilution susceptibility test. The format is functional. The method in brief: as §3
Data set [12] concerns HeLa. Kind of data set: Cytotoxicity against human HeLa cells assessed as reduction in cell viability incubated for 24 hrs by LDH release assay. The format is toxicity, cell-based. The method in brief: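 HeLa cells in DMEM with 10% FBS, treated at 70–80% confluence with 25, 50 and 100 μM for 24 h. LDH in supernatant measured by 30 min reaction at room temperature, then stop solution and absorbance at 490 nm. Controls: 2% Triton X-100 (maximum), medium only, DMSO vehicle. Three independent experiments.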
In general terms: Release of lactate dehydrogenase indicates damage to the cell membrane.

The test system of data set [13] is Staphylococcus aureus. Kind of data set: Bactericidal activity against methicillin-resistant Staphylococcus aureus BAA-1707 planktonic cells assessed as planktonic eradication incubated for 24 hrs followed by incubation for overnight in fresh medium by Calgary biofilm device assay. Format: functional. An outline of the steps:
as §2

Data set [14] deals with Staphylococcus aureus. Kind of data set: Antibacterial activity against methicillin-resistant Staphylococcus aureus BAA-44 assessed as bacterial growth inhibition incubated for 16 hrs by broth microdilution susceptibility test. Format: functional. The method in brief:
as §1

For data set [15], the system named is Staphylococcus epidermidis. Kind of data set: Antibiofilm activity against methicillin-resistant Staphylococcus epidermidis ATCC 35984 biofilms assessed as biofilm eradication incubated for 24 hrs followed by incubation for 24 hrs in fresh medium by Calgary biofilm device assay. The format is functional. The method in brief: as §4
Data set [16] has as its system Staphylococcus aureus. Kind of data set: Antibiofilm activity against methicillin-resistant Staphylococcus aureus BAA-1707 biofilms assessed as biofilm eradication incubated for 24 hrs followed by incubation for 24 hrs in fresh medium by Calgary biofilm device assay. Format: functional. The method in brief: as §4

As usually defined, the MIC is the smallest concentration in the dilution series that meets the test's criterion for growth inhibition. The term IC50 denotes the concentration that gives 50% inhibition.

Turning to `Oc1cc(Cl)cc2nc3c(Br)cccc3nc12`, the MIC in [1] worked out at […].

On to `Cc1ccc2nc3c(O)c(Br)c(Cl)c(Br)c3nc2c1C`, for which the MBC is 3.13 µM (≈ 1.3 µg/mL) in [2] and 0.78 µM (≈ 0.325 µg/mL) in data set [6]. Besides, the minimal inhibitory concentration (MIC) in [3] is 3.62 µM (≈ 1.51 µg/mL); in [7] it was at most 0.05 µM; in [8], 0.2 µM (≈ 0.0833 µg/mL); in data set [11] it was 0.05 µM (≈ 0.0208 µg/mL); in data set [1] it was 0.08 µM (≈ 0.0333 µg/mL). Also, in data set [4], the Activity entry is “<= 1%”. Further, the IC50 in data set [5] and in data set [10] was above 200 µM each time. Further, the MBEC in [9] was 0.3 µM.

For the compound `Oc1c(Br)c(Cl)c(Br)c2nc3ccc(F)cc3nc12`, the MBC amounted to 12.5 µM (≈ 5.08 µg/mL) in [2], 3.13 µM (≈ 1.27 µg/mL) in [6] and 12.5 µM (≈ 5.08 µg/mL) in data set [13]. Further, the results for the IC50 in [12], in [5] and in data set [10] were above 25 µM, above 200 µM and above 200 µM, respectively. In addition, the MIC in data set [3] came to 1.71 µM (≈ 0.695 µg/mL); in [14], 0.2 µM (≈ 0.0813 µg/mL); in data set [11], 0.15 µM (≈ 0.061 µg/mL); in data set [1], 0.78 µM (≈ 0.317 µg/mL). The Activity entry in data set [4] was “<= 1%”. In data set [15], the MBEC was 12.5 µM.

Regarding `Oc1cc(Cl)cc2nc3ccc(F)cc3nc12`, the MIC in data set [11] was found to be 6.25 µM (≈ 1.55 µg/mL).

In the case of `Cc1cccc2nc3c(O)c(Br)cc(Br)c3nc12`, the MIC in [11] is 0.3 µM (≈ 0.11 µg/mL).

Turning to `Oc1cc(Cl)cc2nc3ccc(I)cc3nc12`, the 50% inhibitory concentration (IC50) in data set [12] was found to be 100 µM. In data set [4], this compound came in with an Activity of 1.9%. Further, the MBC in [13] was 37.5 µM (≈ 13.4 µg/mL). In addition, the minimum inhibitory concentration (MIC) in [14] was 1.56 µM (≈ 0.556 µg/mL); in data set [11] it was 0.78 µM (≈ 0.278 µg/mL); in data set [1], 3.13 µM (≈ 1.12 µg/mL). In [16], the MBEC came out at 37.5 µM.

Turning to `Cc1cccc2nc3c(O)c(Br)c(SCCO)c(Br)c3nc12`, the MIC stood at 6.25 µM (≈ 2.78 µg/mL) in data set [14], 6.25 µM (≈ 2.78 µg/mL) in data set [11] and 12.5 µM (≈ 5.55 µg/mL) in [1].

For `Oc1c(Br)c(Cl)c(Br)c2nc3ccc(I)cc3nc12`, the MBC in data set [2] is 6.25 µM (≈ 3.21 µg/mL); in [6] it was 4.69 µM (≈ 2.41 µg/mL); in data set [13], 12.5 µM (≈ 6.43 µg/mL). This compound also displayed an Activity in data set [4] of 3%. Moreover, the MIC came out at 0.3 µM (≈ 0.154 µg/mL) in [7], 1.56 µM (≈ 0.802 µg/mL) in data set [8] and 0.15 µM (≈ 0.0772 µg/mL) in [11]. Moreover, the MBEC in data set [9] amounted to 3.13 µM; in data set [15], 6.25 µM.

On to `Oc1c(Br)cc(Br)c2nc3cc(Cl)ccc3nc12`, for which the MIC in data set [11] was 0.1 µM (≈ 0.0388 µg/mL).

For `Cc1ccc2nc3c(O)cc(Cl)cc3nc2c1C`, the MIC in data set [7] is 2.35 µM (≈ 0.608 µg/mL); in [8], 12.5 µM (≈ 3.23 µg/mL); in data set [14], 2.35 µM (≈ 0.608 µg/mL); in [11] it was 2.35 µM (≈ 0.608 µg/mL); in data set [1] it was 3.13 µM (≈ 0.81 µg/mL).
